Values joined by “and” are separate entries in the source; they are usually repeats but may differ in a detail not shown here. Identical values can stand only once.
How the values were obtained:
[1] = tested on: unselected stage IV NSCLC; conditions: second-line monotherapy; cited from earlier work
[2] = tested on: EGFRex20ins mutants; conditions: cited from earlier work
[3] = tested on: previously treated NSCLC with EGFRex20ins mutations; assay: Investigator-assessed antitumor activity; type: in vivo, human; conditions: for Best confirmed response: Stable disease: observed ≥6 weeks after first dose
[4] = Plasma pharmacokinetics of mobocertinib in dose-escalation patients; type: in vivo, human; conditions: oral
Procedure, shortened: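 Patients with NSCLC took oral capsules once daily in continuous 28-day cycles. Plasma was sampled at prespecified times after the first dose (Cycle 1, Day 1) and at steady state (Cycle 2, Day 1). Drug and active metabolites were quantified by validated LC-MS. Tmax, Cmax and AUC0–24 came from noncompartmental analysis. Effective half-life was derived from accumulation as a geometric mean.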

[5] = tested on: patients treated with mobocertinib 160 mg daily; assay: Safety and tolerability; type: in vivo, human; conditions: for Treatment-related TEAE Anemia, Any Grade / Treatment-related TEAE Anemia, Grade ≥3 / Treatment-related TEAE Decreased appetite, Any Grade / Treatment-related TEAE Decreased appetite, Grade ≥3 / Treatment-related TEAE Dermatitis acneiform, Any Grade / Treatment-related TEAE Dermatitis acneiform, Grade ≥3 / Treatment-related TEAE Diarrhea, Any Grade / Treatment-related TEAE Diarrhea, Grade ≥3 / Treatment-related TEAE Dry skin, Any Grade / Treatment-related TEAE Dry skin, Grade ≥3 / Treatment-related TEAE Dyspepsia, Any Grade / Treatment-related TEAE Dyspepsia, Grade ≥3 / Treatment-related TEAE Fatigue, Any Grade / Treatment-related TEAE Fatigue, Grade ≥3 / Treatment-related TEAE GERD, Any Grade / Treatment-related TEAE GERD, Grade ≥3 / Treatment-related TEAE Increased lipase, Any Grade / Treatment-related TEAE Increased lipase, Grade ≥3 / Treatment-related TEAE Nausea, Any Grade / Treatment-related TEAE Nausea, Grade ≥3 / Treatment-related TEAE Paronychia, Any Grade / Treatment-related TEAE Paronychia, Grade ≥3 / Treatment-related TEAE Pruritus, Any Grade / Treatment-related TEAE Pruritus, Grade ≥3 / Treatment-related TEAE Rash maculo-papular, Any Grade / Treatment-related TEAE Rash maculo-papular, Grade ≥3 / Treatment-related TEAE Rash, Any Grade / Treatment-related TEAE Rash, Grade ≥3 / Treatment-related TEAE Stomatitis, Any Grade / Treatment-related TEAE Stomatitis, Grade ≥3 / Treatment-related TEAE Vomiting, Any Grade / Treatment-related TEAE Vomiting, Grade ≥3: number (%) of patients
Procedure, shortened: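 Safety pooled phase 1 and phase 2 patients who received at least one dose at an initial 160 mg daily, given orally in continuous 28-day cycles. Treatment-related TEAEs were tallied at any grade and at grade ≥3. The EGFRex20ins NSCLC subgroup came from dose escalation plus expansion cohort 1. Grade 3–4 toxicity led to withholding the drug, with up to two dose reductions allowed.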

[6] = tested on: patients with advanced NSCLC refractory to standard therapies; assay: Phase 1 dose-escalation study; type: in vivo
[7] = 80 mg total daily dose (n=9), includes 80 mg daily and 40 mg twice daily
[8] = 28 patients with EGFRex20ins mutations treated at 160 mg daily
[9] = 136 patients treated at 160 mg daily
[10] = all patients treated at 160 mg daily (n=136)
[11] = patients with EGFRex20ins treated at 160 mg daily (n=28)

CC(=O)O[C@@]12CO[C@@H]1C[C@H](O)[C@@]1(C)C(=O)[C@H](O)C3=C(C)[C@@H](OC(=O)[C@H](O)[C@@H](NC(=O)OC(C)(C)C)c4ccccc4)C[C@@](O)([C@@H](OC(=O)c4ccccc4)[C@H]21)C3(C)C [Docetaxel]
median duration of response [1]: approximately 6 months

C=CC(=O)N1CCC(Oc2cc3c(Nc4ccc(Cl)c(Cl)c4F)ncnc3cc2OC)CC1 [Poziotinib]
inhibition of EGFRex20ins mutants in vitro [2]: potent inhibition

C=CC(=O)Nc1cc(Nc2ncc(C(=O)OC(C)C)c(-c3cn(C)c4ccccc34)n2)c(OC)cc1N(C)CCN(C)C [mobocertinib]
Best confirmed response: Not evaluated ([3]; 80 mg total daily dose (n=9)): 0 n (%)
Best confirmed response: Progressive disease ([3]; 80 mg total daily dose (n=9)): 1 (11) n (%)
Best confirmed response: Complete response [3, 7]: 1 (11) n (%)
Best confirmed response: Partial response [3, 7]: 1 (11) n (%)
Best confirmed response: Stable disease ([3]; 80 mg total daily dose (n=9)): 6 (67) n (%)
confirmed ORR ([3]; 120 mg daily (4/21)): 19%
Best confirmed response: Complete response ([3]; 120 mg daily (n=21)): 1 (5) n (%)
Best confirmed response: Not evaluated ([3]; 120 mg daily (n=21)): 3 (14) n (%)
Best confirmed response: Partial response ([3]; 120 mg daily (n=21)): 3 (14) n (%)
Best confirmed response: Progressive disease ([3]; 120 mg daily (n=21)): 3 (14) n (%)
Best confirmed response: Stable disease ([3]; 120 mg daily (n=21)): 11 (52) n (%)
investigator-assessed confirmed ORR ([3]; 160 mg daily (12/28; 95% CI 24–63%)): 43%
disease control rate ([3]; 160 mg daily (24/28; 95% CI 67–96%)): 86%
Best confirmed response: Complete response ([3]; 160 mg daily (n=28)): 0 n (%)
Best confirmed response: Not evaluated ([3]; 160 mg daily (n=28)): 2 (7) n (%)
Best confirmed response: Partial response ([3]; 160 mg daily (n=28)): 12 (43) n (%)
Best confirmed response: Progressive disease ([3]; 160 mg daily (n=28)): 2 (7) n (%)
Best confirmed response: Stable disease ([3]; 160 mg daily (n=28)): 12 (43) n (%)
median PFS ([3]; 160 mg daily, 28 EGFRex20ins patients (95% CI 4.4–15.6)): 7.3 months and 7 months
median duration of response in confirmed responders ([3]; 160 mg daily, 28 EGFRex20ins patients (95% CI 5.0–not reached)): 14 months and 13.9 months
12-month event-free rate (PFS) ([3]; 160 mg daily, 28 EGFRex20ins patients (95% CI 16–53%)): 34%
investigator-assessed confirmed ORR ([3]; 160 mg daily, patients with baseline brain metastases (3/12; 95% CI 5–57%)): 25%
median investigator-assessed PFS ([3]; 160 mg daily, patients with baseline brain metastases (95% CI 1.8–15.9)): 3.7 months
12-month event-free rate (PFS) ([3]; 160 mg daily, patients with baseline brain metastases (95% CI 3–52%)): 23%
investigator-assessed confirmed ORR ([3]; 160 mg daily, patients without baseline brain metastases (9/16; 95% CI 30–80%)): 56%
median duration of response in confirmed responders ([3]; 160 mg daily, patients without baseline brain metastases (95% CI 5.0–16.6)): 13.8 months
12-month event-free rate (PFS) ([3]; 160 mg daily, patients without baseline brain metastases (95% CI 18–66%)): 43%
confirmed ORR ([3]; 5–40 mg daily (0/12)): 0%
Best confirmed response: Complete response ([3]; 5–40 mg daily (n=12)): 0 n (%)
Best confirmed response: Not evaluated ([3]; 5–40 mg daily (n=12)): 2 (17) n (%)
Best confirmed response: Partial response ([3]; 5–40 mg daily (n=12)): 0 n (%)
Best confirmed response: Progressive disease ([3]; 5–40 mg daily (n=12)): 7 (58) n (%)
confirmed ORR ([3]; 5–40 mg daily (n=12)): 0 [0–26] n (%) [95% CI]
Best confirmed response: Stable disease ([3]; 5–40 mg daily (n=12)): 3 (25) n (%)
confirmed ORR ([3]; 80-mg total daily dose (2/9)): 22%
half-life ([4]; human, plasma): 11 to 17 h
exposure (AUC0–24) dose dependence ([4]; dose range 5 mg to 180 mg daily): approximately dose-proportional
patients with AEs leading to discontinuation [5, 8]: 25%
patients with AEs requiring dose interruption [5, 8]: 57%
patients with AEs requiring dose reduction [5, 8]: 18%
patients who experienced a treatment-emergent adverse event (TEAE) [5, 9]: 99%
patients with TEAEs considered related to mobocertinib treatment [5, 9]: 96%
patients with TEAEs requiring discontinuation [5, 9]: 16%
patients with TEAEs requiring dose interruption [5, 9]: 54%
patients with TEAEs requiring dose reduction [5, 9]: 17%
patients with grade 3 or higher treatment-related TEAEs [5, 9]: 40%
patients with serious treatment-related TEAEs [5, 9]: 13%
serious treatment-related TEAE diarrhea, patients [5, 9]: 4%
serious treatment-related TEAE vomiting, patients [5, 9]: 4%
treatment-related diarrhea, any grade, patients [5, 9]: 83%
treatment-related diarrhea, grade ≥3, patients [5, 9]: 21%
treatment-related nausea, any grade, patients [5, 9]: 43%
treatment-related rash, any grade, patients [5, 9]: 33%
treatment-related vomiting, any grade, patients [5, 9]: 26%
diarrhea leading to discontinuation, patients ([5]; 136 patients treated at 160 mg daily (7/136)): 5%
Treatment-related TEAE Anemia, Any Grade [5, 10]: 19 (14)
Treatment-related TEAE Anemia, Grade ≥3 [5, 10]: 3 (2)
Treatment-related TEAE Decreased appetite, Any Grade [5, 10]: 29 (21)
Treatment-related TEAE Decreased appetite, Grade ≥3 [5, 10]: 1 (1)
Treatment-related TEAE Dermatitis acneiform, Any Grade [5, 10]: 19 (14)
Treatment-related TEAE Dermatitis acneiform, Grade ≥3 [5, 10]: 1 (1)
Treatment-related TEAE Diarrhea, Any Grade [5, 10]: 113 (83)
Treatment-related TEAE Diarrhea, Grade ≥3 [5, 10]: 28 (21)
Treatment-related TEAE Dry skin, Any Grade [5, 10]: 30 (22)
Treatment-related TEAE Dry skin, Grade ≥3 [5, 10]: 0
Treatment-related TEAE Dyspepsia, Any Grade [5, 10]: 16 (12)
Treatment-related TEAE Dyspepsia, Grade ≥3 [5, 10]: 0
Treatment-related TEAE Fatigue, Any Grade [5, 10]: 28 (21)
Treatment-related TEAE Fatigue, Grade ≥3 [5, 10]: 2 (1)
Treatment-related TEAE GERD, Any Grade [5, 10]: 17 (13)
Treatment-related TEAE GERD, Grade ≥3 [5, 10]: 0
Treatment-related TEAE Increased lipase, Any Grade [5, 10]: 15 (11)
Treatment-related TEAE Increased lipase, Grade ≥3 [5, 10]: 7 (5)
Treatment-related TEAE Nausea, Any Grade [5, 10]: 58 (43)
Treatment-related TEAE Nausea, Grade ≥3 [5, 10]: 5 (4)
Treatment-related TEAE Paronychia, Any Grade [5, 10]: 22 (16)
Treatment-related TEAE Paronychia, Grade ≥3 [5, 10]: 0
Treatment-related TEAE Pruritus, Any Grade [5, 10]: 14 (10)
Treatment-related TEAE Pruritus, Grade ≥3 [5, 10]: 0
Treatment-related TEAE Rash maculo-papular, Any Grade [5, 10]: 22 (16)
Treatment-related TEAE Rash maculo-papular, Grade ≥3 [5, 10]: 1 (1)
Treatment-related TEAE Rash, Any Grade [5, 10]: 45 (33)
Treatment-related TEAE Rash, Grade ≥3 [5, 10]: 1 (1)
Treatment-related TEAE Stomatitis, Any Grade [5, 10]: 28 (21)
Treatment-related TEAE Stomatitis, Grade ≥3 [5, 10]: 5 (4)
Treatment-related TEAE Vomiting, Any Grade [5, 10]: 36 (26)
Treatment-related TEAE Vomiting, Grade ≥3 [5, 10]: 5 (4)
Treatment-related TEAE Anemia, Any Grade [5, 11]: 5 (18)
Treatment-related TEAE Anemia, Grade ≥3 [5, 11]: 0
Treatment-related TEAE Decreased appetite, Any Grade [5, 11]: 11 (39)
Treatment-related TEAE Decreased appetite, Grade ≥3 [5, 11]: 0
Treatment-related TEAE Dermatitis acneiform, Any Grade [5, 11]: 5 (18)
Treatment-related TEAE Dermatitis acneiform, Grade ≥3 [5, 11]: 0
Treatment-related TEAE Diarrhea, Any Grade [5, 11]: 23 (82)
Treatment-related TEAE Diarrhea, Grade ≥3 [5, 11]: 9 (32)
Treatment-related TEAE Dry skin, Any Grade [5, 11]: 5 (18)
Treatment-related TEAE Dry skin, Grade ≥3 [5, 11]: 0
Treatment-related TEAE Dyspepsia, Any Grade [5, 11]: 6 (21)
Treatment-related TEAE Dyspepsia, Grade ≥3 [5, 11]: 0
Treatment-related TEAE Fatigue, Any Grade [5, 11]: 4 (14)
Treatment-related TEAE Fatigue, Grade ≥3 [5, 11]: 1 (4)
Treatment-related TEAE GERD, Any Grade [5, 11]: 3 (11)
Treatment-related TEAE GERD, Grade ≥3 [5, 11]: 0
Treatment-related TEAE Increased lipase, Any Grade [5, 11]: 7 (25)
Treatment-related TEAE Increased lipase, Grade ≥3 [5, 11]: 2 (7)
Treatment-related TEAE Nausea, Any Grade [5, 11]: 11 (39)
Treatment-related TEAE Nausea, Grade ≥3 [5, 11]: 3 (11)
Treatment-related TEAE Paronychia, Any Grade [5, 11]: 8 (29)
Treatment-related TEAE Paronychia, Grade ≥3 [5, 11]: 0
Treatment-related TEAE Pruritus, Any Grade [5, 11]: 5 (18)
Treatment-related TEAE Pruritus, Grade ≥3 [5, 11]: 0
Treatment-related TEAE Rash maculo-papular, Any Grade [5, 11]: 7 (25)
Treatment-related TEAE Rash maculo-papular, Grade ≥3 [5, 11]: 1 (4)
Treatment-related TEAE Rash, Any Grade [5, 11]: 13 (46)
Treatment-related TEAE Rash, Grade ≥3 [5, 11]: 0
Treatment-related TEAE Stomatitis, Any Grade [5, 11]: 6 (21)
Treatment-related TEAE Stomatitis, Grade ≥3 [5, 11]: 2 (7)
Treatment-related TEAE Vomiting, Any Grade [5, 11]: 10 (36)
Treatment-related TEAE Vomiting, Grade ≥3 [5, 11]: 2 (7)
recommended phase 2 dose (RP2D) ([6]; human, in vivo, po, 28 days): 160 mg daily
maximum tolerated dose (MTD) ([6]; oral, 28-day cycles, dose escalation 5-180 mg daily): 160 mg daily
